# How the values were obtained:
# [1] = test system: MS2 coat protein; experiment: apparent Kd, MS2 coat protein; higher = weaker binding; RNA-MaP array; theophylline 2 mM where present
# Summary of the method: (§1)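 Binding was read on Illumina sequencing-chip clusters where stalled E. coli RNA polymerase had transcribed each design. A titration of SNAP-549-labelled MS2 coat protein began at 0.7 or 1.5 nM and doubled to 3 µM, once without ligand and once with constant ligand, in 100 mM Tris-HCl pH 7.5, 80 mM KCl, 4 mM MgCl2, BSA, DTT, yeast tRNA and Tween-20. The apparent Kd is the median of filtered per-cluster binding-curve fits, based on green signal normalised to red-channel RNA signal and control-cluster median Fmax.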
# [2] = test system: MS2 coat protein; experiment: apparent Kd, MS2 coat protein; higher = weaker binding; RNA-MaP array; tryptophan 2.4 mM where present
# Summary of the method: as §1
# [3] = designed as: OFF switch for theophylline, no ligand
# [4] = ligand present: theophylline, designed as: OFF switch for theophylline
# [5] = designed as: ON switch for theophylline, no ligand
# [6] = ligand present: theophylline, designed as: ON switch for theophylline
# [7] = designed as: ON switch for tryptophan, no ligand
# [8] = ligand present: tryptophan, designed as: ON switch for tryptophan
# [9] = designed as: OFF switch for tryptophan, no ligand
# [10] = ligand present: tryptophan, designed as: OFF switch for tryptophan
sequence,measurement,setting,value
AGCGACAUGCGUGAUACCAGCUACAUGAGGAUCACCCAUGUACGUCAGAAAUGACUGUGUAGCCCUUGGCAGCAUAGUGCAUGUC,apparent Kd,[1]; [3],32.6 nM
same,apparent Kd,[1]; [4],60.7 nM
GAUGAACUAUUUGAUACCAGACUACAUGAGGAUCACCCAUGUGCGCGUCGUCCUCUGCCAGUCCCUUGGCAGCAAAUAGUUUAUC,apparent Kd,[1]; [3],101 nM
same,apparent Kd,[1]; [4],127 nM
GGCCGAUGGUGCGAUACCAGCUUGAGUGUACUGGCCAGGUACAUGAGGAUCACCCAUGUAAGCCCUUGGCAGCGCGUCAGAGGCC,apparent Kd,[1]; [4],35.8 nM
AUCGUACCUGAUGAUACCAGCAAGUGAUCAUAACAUGAGGAUCACCCAUGUAAUCAGUGAUGCCCUUGGCAGCAUAAUCGAUACA,apparent Kd,[1]; [5],178 nM
same,apparent Kd,[1]; [6],140 nM
AGACAUGAGGAUCACCCAUGUAGUACGGAUACCAGAUCCAGAUGCGUCCCUUGGCAGCUGUGGUACAGCGUUACAUCGCUCGUAG,apparent Kd,[1]; [3],17.6 nM
same,apparent Kd,[1]; [4],17.6 nM
AUAAUGGGUAUCGGAUUAUCAUGGAAUGAUACCAGAUACUUAGAUAUCCCUUGGCAGCAUGAGGACAUGAGGAUCACCCAUGUAU,apparent Kd,[1]; [3],46.4 nM
same,apparent Kd,[1]; [4],118 nM
AACAUGGGAUUAAAAUAAAUAAUAACUGAUACCAGACUAUAUAAUGUCCCUUGGCAGCAGAUACAUGAGGAUCACCCAUGUAUUA,apparent Kd,[1]; [3],12.9 nM
same,apparent Kd,[1]; [4],23.8 nM
UUAUUUAUAAUUGAUACCAGUUUAAUGGCCGCAAAUCCUGACAUGAGGAUCACCCAUGUAAGCCCUUGGCAGCGGUUAUGGGUUU,apparent Kd,[1]; [3],21 nM
same,apparent Kd,[1]; [4],21.1 nM
ACCCAUAAUUGGGCGGGUGGAUUGAGUGAUACCAGUCGUAUACAUGACCCUUGGCAGCACCGACAUGAGGAUCACCCAUGUGCCA,apparent Kd,[1]; [5],39.7 nM
same,apparent Kd,[1]; [6],99.8 nM
ACGUCAUGGAGAACGUGACGACUUAUCGAUACCAGCGAUUGAGAGCGCCCUUGGCAGCGAACAUGAGGAUCACCCAUGUCAAGGG,apparent Kd,[1]; [5],29.7 nM
same,apparent Kd,[1]; [6],42.1 nM
ACGUUUUAGUCGGCCGCCACUGUUUUCAUGUUCAACAUGAGGAUCACCCAUGUACCUUUUUUUAUCAGGACCGGGACGUAAUAGA,apparent Kd,[2]; [7],68.5 nM
same,apparent Kd,[2]; [8],27.4 nM
GGUUACUCUACGGCCGCCACUGUAAAGUAAAGAUACCUGUACAUGACAUGAGGAUCACCCAUGUACAGGACCGGGUAGUGUAACC,apparent Kd,[2]; [7],545 nM
same,apparent Kd,[2]; [8],232 nM
GCUACAUGAGGAUCACCCAUGUAUGCGAGCCGAGGACCGGUACGGCCGCCACUCGCUUAACAUGAGGAUCACCCAUGUUGCUCGG,apparent Kd,[2]; [7],40.9 nM
same,apparent Kd,[2]; [8],43.6 nM
UUCUUUAAGUCGGCCGCCACUGAAACAUGAGGAUCACCCAUGUAAAUUUGGGAGUAGUUAUAUUACAGGACCGGGACUAUAGUAA,apparent Kd,[2]; [9],41.5 nM
same,apparent Kd,[2]; [10],83 nM
AAACAUGAGGAUCACCCAUGUAUGUUAUUACGAGGACCGGUACGGCCGCCACUCGAUAGAGUAGAAGUAAAUUGUAAUUCAUGUU,apparent Kd,[2]; [9],14.3 nM
same,apparent Kd,[2]; [10],15.9 nM
AGCCACUCGAGUGAUCCUCACGAGUGGCUACGAGGACCGGUACGGCCGCCACUCGAAUUAACAUGAGGAUCACCCAUGUAAUCUA,apparent Kd,[2]; [7],81 nM
same,apparent Kd,[2]; [8],53.8 nM
GUGCCGCAUUCACAUGAGGAUCACCCAUGUCGAGGACCGGUACGGCCGCCACUCGACGUGCUUACAGGUCCUUUAAGGCCCAAUA,apparent Kd,[2]; [9],92.8 nM
same,apparent Kd,[2]; [10],43.8 nM
UUAUAAGUACCGGUCCUCAGAUCCUCAUGACGAGGACCGGUACGGCCGCCACUCGAAACAUGAGGAUCACCCAUGUAAUAAUAAC,apparent Kd,[2]; [9],37.2 nM
same,apparent Kd,[2]; [10],18.2 nM
CACAUUUUUAGAAGGGCGGUUUCACUCCUGCGAGGACCGGUACGGCCGCCACUCGACAUGAGGAUCACCCAUGUGGAGAAGUUAG,apparent Kd,[2]; [9],20.5 nM
same,apparent Kd,[2]; [10],110 nM
CACAGUGCGAAAUUGAAACCGCACGAUCCUCGAGGACCGGUACGGCCGCCACUCGCGCGGGUCGUACAUGAGGAUCACCCAUGUC,apparent Kd,[2]; [7],262 nM
same,apparent Kd,[2]; [8],371 nM
AACAUGAGGAUCACCCAUGUCCCAUGUGAACGAGGACCGGUACGGCCGCCACUCGACCGAGGCGGCACAUGAGGAUCACCCACAU,apparent Kd,[2]; [7],234 nM
same,apparent Kd,[2]; [8],608 nM
AAUACCGGUCCUCGAGGGUGAUCCUCAUGACGAGGACCGGUACGGCCGCCACUCGAUAACAUGAGGAUCACCCAUGUAAUCGAGU,apparent Kd,[2]; [9],59 nM
same,apparent Kd,[2]; [10],56.4 nM
GCUAGGUCUACGGCCGCCACUAGACAUGGGUAAGACAUGAGGAUCACCCAUGUACUACGAGUGCAUAGGACCGGGUAGACCUAGC,apparent Kd,[2]; [7],326 nM
same,apparent Kd,[2]; [8],53.5 nM
UUCGUUGGCGAUCUGGGUUUACCAGAUCGGCGAGGACCGGUACGGCCGCCACUCGUGUUUUCUUUACAUGAGGAUCACCCAUGUU,apparent Kd,[2]; [7],19.2 nM
same,apparent Kd,[2]; [8],15.2 nM
ACAUGAGGAUCACCCAUGUCAUGAGGUUCACGAGGACCGGUACGGCCGCCACUCGACAUGAGGGUCACCCAUGUGAGGAACACCC,apparent Kd,[2]; [7],305 nM
same,apparent Kd,[2]; [8],97 nM
UAGUUGUAGUCGGCCGCCACUGUGAGCAUGGUUAACAUGAGGAUCACCCAUGUCCCGUACUAUAACAGGACCGGGACGUAGUUGC,apparent Kd,[2]; [7],48.1 nM
same,apparent Kd,[2]; [8],22.9 nM

# Reference: the EternaBench riboswitch data
